According to PubChem BioAssay AID540295 (The Scripps Research Institute Molecular Screening Center, 2011):
About 1,700 (0.47%) of roughly 360,000 compounds were called active. The sample holds actives, similar compounds and a random draw of the others, so the mix is not that of the screen. A number with no mark means an inactive call.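 Rule for the calls: active = inhibition above its plate's cutoff, the mean of tested wells on that plate plus 3 SD (cut at about 29% in these data); inactive = the rest.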

What follows are compounds tested against Melanocortin receptor 4 (Homo sapiens) (UniProt P32245) (assay: blockers of MC4R Gs-cAMP response – cell-based, TR-FRET, antagonist arm of biased-ligand search, primary screen (AID 540295;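 note: 0% = Melanotan II alone and 100% = Melanotan II plus saturating MCL0020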)). Conditions: MC4R-expressing cells, MTII-stimulated cAMP, LANCE TR-FRET; at 6.5 µM; stronger effect = higher value.
Chain of Melanocortin receptor 4 (Homo sapiens) (P32245 whole entry, looked up): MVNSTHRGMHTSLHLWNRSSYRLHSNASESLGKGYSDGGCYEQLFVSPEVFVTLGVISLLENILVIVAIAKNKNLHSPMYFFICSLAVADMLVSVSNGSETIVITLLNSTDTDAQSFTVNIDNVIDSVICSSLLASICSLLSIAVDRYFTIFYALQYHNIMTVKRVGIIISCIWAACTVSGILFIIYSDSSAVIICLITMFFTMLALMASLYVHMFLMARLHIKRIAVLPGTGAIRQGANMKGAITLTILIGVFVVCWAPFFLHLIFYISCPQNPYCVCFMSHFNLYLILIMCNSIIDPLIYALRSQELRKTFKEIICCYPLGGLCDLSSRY
How it was run: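 system = U2OS cells with stable human MC4R expression | also added = Melanotan II challenge after compound preincubation | dosing = one concentration, 6.5 µM nominal | incubation = compound 30 min, challenge 1 h, detection 1 h | measured by = TR-FRET with Eu-cAMP and labeled anti-cAMP, 671 nm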

Going from `CCOC(=O)c1c(NC(=O)COC(=O)c2ccc(S(=O)(=O)C(F)F)cc2)sc(C(=O)N(C)C)c1C` to `COC(=O)c1sc(NC(=O)COC(=O)C2CCC2)c(C(=O)OC)c1C`, the inhibition falls from 8.14% to 3.01%.

First: O=S(=O)(c1ccc(SCc2ccc(Br)cc2)nc1)N1CCOCC1
Second: O=C(Nc1ccc(S(=O)(=O)Nc2nccs2)cc1)c1cccc(S(=O)(=O)N2CCOCC2)c1
The inhibition of the first is lower: 5.21% for the first, 13.1% for the second.

First: CCCCC1N2CC3([N+](=O)[O-])CN1CC([N+](=O)[O-])(C2)C3(C)C (centres undefined)
Second: CCCC/C(C)=N/NC(=O)NC1CCCCC1
The inhibition of the first is lower: 1.22% for the first, 6.08% for the second.

Going from `Cn1c(=O)[nH]c(=O)c2c1nc(CN1CCN(c3ccccc3F)CC1)n2CCc1ccccc1` to `CC=CCn1c(SCCCc2ccccc2)nc2c1c(=O)[nH]c(=O)n2C`, the inhibition falls from 4.45% to -6.73%.

Going from `COc1ccc2oc(=O)cc(CN3CCOCC3)c2c1` to `COc1ccc2oc(N)nc2c1`, the inhibition falls from 5.75% to -3.46%.

First: O=C(Nc1ccccc1)c1nnsc1S(=O)(=O)c1ccc(Cl)cc1
Second: COc1cccc(NC(=O)c2ccccc2N(Cc2ccccc2)S(C)(=O)=O)c1
The inhibition of the first is higher: 22.3% for the first, 4.09% for the second.

Compared with `CCOC(=O)N1CCN(C(=O)c2ccccc2N(Cc2ccccc2)S(=O)(=O)c2ccc(OC)cc2)CC1`, `COc1ccc(S(=O)(=O)NC(=O)C2(C)CCN2C(=O)c2ccccc2CCc2ccccc2)cc1` (centres undefined) is higher in inhibition: -11% for the first, -3.11% for the second.

First: CCc1nnc(NC(=O)[C@@H](NC(=O)c2cccc(C)c2)C(C)C)s1
Second: CCOC(=O)C1CCN(Cc2nnc(-c3cccc(Br)c3)o2)CC1
The inhibition of the first is lower: 2.22% for the first, 7.07% for the second.

Going from `COc1ccc2c(c1)c1nc3n(c(=O)c1n2CC(=O)Nc1ccccc1)CCS3` to `COc1cccc(NC(=O)Cn2c3ccccc3c3nc4n(c(=O)c32)CCS4)c1`, the inhibition rises from -10.3% to 19.8%.

Compared with `N#Cc1ccc(OCC(=O)Nc2nc(-c3ccccn3)cs2)cc1`, `COc1ccc(NC(=O)CN2C(=O)NC(C)(c3ccccc3)C2=O)cn1` (centres undefined) is higher in inhibition: -1.39% for the first, -0.87% for the second.

First: COc1ccc(CCNC(=O)CCCCCNC(=O)N2CCn3c2nc2ccccc23)cc1OC
Second: CCOc1ccc(CCNC(=O)CN2C(=O)NC3(CCc4ccccc43)C2=O)cc1OCC (centres undefined)
The inhibition of the first is lower: 2.13% for the first, 7.52% for the second.

First: COc1ccc(NC(=O)C2Cc3c(-c4ccc5c(c4)OCO5)ccnc3O2)cn1 (centres undefined)
Second: Cc1nn(Cc2ccc(F)cc2)c(C)c1NC(=O)c1noc2c1CCc1ccccc1-2
The inhibition of the first is lower: -23.9% for the first, 10.4% for the second.

Going from `COc1cc(C(=O)NCc2ccc(-n3cccc3)cc2)cc(OC)c1OC` to `COc1cc(C(=O)N2CCOC23CCN(Cc2ccccc2)CC3)cc(OC)c1OC`, the inhibition falls from 5.76% to 0.19%.

Going from `Cc1cccc(-c2cnc(C(O)c3ccc4ccccc4c3)[nH]2)c1` (centres undefined) to `Cc1ccc(S(=O)(=O)N(CC(=O)N/N=C/c2ccc(F)cc2)c2cccc3cccnc23)cc1`, the inhibition rises from 5.06% to 15.1%.

First: Cc1c(CCC(=O)O)c(=O)oc2c(C)c(OCc3ccccc3Cl)ccc12
Second: Cc1coc2cc3oc(=O)c(CCC(=O)O)c(C)c3cc12
The inhibition of the first is higher: 17.1% for the first, 4.19% for the second.

First: CCOC(=O)N1CCN(Cc2nnc(-c3ccccc3Cl)o2)CC1
Second: Cc1cc(C(=O)N2CCN(c3ccccn3)CC2)c(C)o1
The inhibition of the first is higher: 2.09% for the first, -0.72% for the second.

Going from `S=c1[nH]nc(-c2ccco2)n1/N=C/c1ccc(Br)s1` to `Cc1ccc(Cl)cc1-c1ccc(/C=N/n2cnnc2)o1`, the inhibition rises from -2.7% to -0.99%.

Compared with `O=C1c2ccccc2S(=O)(=O)c2cc(N3CCN(c4ccccn4)CC3)ccc21`, `O=C(c1ccc2c(c1)C(=O)N(c1ccc(Cl)cc1)C2=O)N1CCN(c2ccccn2)CC1` is lower in inhibition: 11.1% for the first, 7.23% for the second.

Going from `Cc1ccc(C)c(N2CCN(C(=O)CCc3nc(-c4cccc(C(F)(F)F)c4)no3)CC2)c1` to `CC(C)CC(=O)Nc1cc(C(F)(F)F)ccc1N1CCOCC1`, the inhibition rises from -2.59% to 8.93%.

Going from `COCC(=O)Nc1c(C(=O)N2CCCC2)oc2ccccc12` to `CCO[C@H]1OC(C(=O)Nc2ccccc2)=C[C@@H](C2CC2)[C@@H]1CCCO`, the inhibition rises from 2.6% to 8.5%.

Going from `COc1cc(S(=O)(=O)Nc2ncn[nH]2)ccc1Cl` to `COc1ccc(OC)c(S(=O)(=O)Nc2c(C)nn(C)c2C)c1`, the inhibition falls from 3.99% to -0.88%.

First: O=C(CN1C(=O)NC2(CCCC2)C1=O)Nc1cc(C(F)(F)F)ccc1N1CCOCC1
Second: O=C(NCc1cccnc1)c1cc(S(=O)(=O)N2CCOCC2)c(Cl)cc1Cl
The inhibition of the first is lower: 2.08% for the first, 2.73% for the second.

In the case of `COc1ccccc1N(CC(=O)Nc1c(C)n(C)n(-c2ccccc2)c1=O)S(=O)(=O)c1ccccc1`, the inhibition is reported as -1.81%.

For `CCOC(=O)c1c(NC(=O)CCl)sc(C(=O)N(CC)CC)c1C`, the inhibition was 32.6% (active).
In the case of `COc1ccc2oc(N)c(C=O)c(=O)c2c1`, the inhibition is reported as 37.6% (active).
With `COc1ccc(/C=N/OCC(=O)N(Cc2ccccc2)c2ccccc2C(=O)O)cc1` the inhibition was 32.2% (active).
With `COc1ccc(-c2nc3n(c(=O)c2C#N)CCS3)c(OC)c1` the inhibition was 30.9% (active).
In the case of `COc1ccc(NC(=O)/C(Cl)=C(/Cl)S(=O)Cc2ccc(C)cc2)cn1` (centres undefined), the inhibition is reported as 57.8% (active).
For `Cc1c(CCC(=O)O)c(=O)oc2cc(OCc3ccc(Br)cc3)ccc12`, the inhibition was 29.8% (active).
With `Cc1ccc(-c2nnc(CN3CCN(C)CC3)o2)cc1` the inhibition was 30.6% (active).
For `Cc1ccccc1-c1n[nH]c(=S)n1/N=C/c1ccc(-c2ccccc2Br)o1`, the inhibition was 28.7% (active).
`O=C(c1ccc2c(c1)N(Cc1ccc(F)cc1)C(=O)c1ccccc1S2(=O)=O)N1CCN(c2ccccn2)CC1` was tested, and the inhibition was 30.5% (active).
With `COc1cccc(OC)c1C(=O)Nc1c(C(=O)N2CCN(c3ccccn3)CC2)oc2ccccc12` the inhibition was 36.6% (active).
`COc1ccc(C(C)C)cc1S(=O)(=O)Nc1ncn[nH]1` was tested, and the inhibition was 32.9% (active).
`O=C(Cn1nnc2ccccc2c1=O)Nc1cc(C(F)(F)F)ccc1N1CCOCC1` was tested, and the inhibition was 30.3% (active).
For `O=C(Nc1nccs1)c1cc(S(=O)(=O)N2CCOCC2)c(Cl)cc1Cl`, the inhibition was 35.1% (active).
`COc1ccccc1N(CC(=O)N/N=C(\C)c1ccccc1O)S(=O)(=O)c1ccc(C)cc1` was tested, and the inhibition was 33.9% (active).
